Rows were chosen to be rich in hits. Some 1.4% of all compounds tested hit in one or more screens of this group.
APOBEC3A inh: human APOBEC3A DNA deaminase inhibition. inhibition, % at 20 µM. P31941. 330,000 tested, 0.41% active. recombinant A3A, FAM/TAMRA ssDNA deamination fluorescence. AID 493011;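 active = at least 40% inhibition at 20 µM here, with at most 30% in a related deaminase screen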;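 also: plate controls were A3A with DMSO for no effect and wells lacking A3A enzyme for full effect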
Target sequence (P31941 whole entry, looked up): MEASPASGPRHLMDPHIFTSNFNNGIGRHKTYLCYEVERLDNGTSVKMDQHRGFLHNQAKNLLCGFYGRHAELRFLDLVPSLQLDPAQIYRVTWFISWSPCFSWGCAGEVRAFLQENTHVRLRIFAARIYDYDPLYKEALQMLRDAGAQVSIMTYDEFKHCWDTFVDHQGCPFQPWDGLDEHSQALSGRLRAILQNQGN
A3G deaminase: inhibitors of human APOBEC3G DNA deaminase; Q9HC16; recombinant A3G, ssDNA deamination FAM/TAMRA fluorescence; inhibition, % at 20 µM; 330,000 tested, 0.28% active;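 active = inhibition of at least 40% at 20 µM, with no more than 30% in the related APOBEC3A deaminase screen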;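 also: plate controls were DMSO wells with A3G for no effect and wells lacking A3G enzyme for full effect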
CCR6 antag: CCR6 (human) receptor antagonism | P51684 | inhibition, % at 20 µM | CHO-K1 CCR6 PathHunter beta-arrestin, luminescence, CCL20-stimulated | 340,000 tested, 0.49% active;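 active = compounds whose inhibition of the agonist-driven luminescence signal at 20 µM reaches about 50%, limit read from the data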;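 also: cells stimulated with CCL20 at 14 nM final; plate controls were DMSO with CCL20 for no effect and DMSO without agonist for full effect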
Target sequence (P51684 whole entry, looked up): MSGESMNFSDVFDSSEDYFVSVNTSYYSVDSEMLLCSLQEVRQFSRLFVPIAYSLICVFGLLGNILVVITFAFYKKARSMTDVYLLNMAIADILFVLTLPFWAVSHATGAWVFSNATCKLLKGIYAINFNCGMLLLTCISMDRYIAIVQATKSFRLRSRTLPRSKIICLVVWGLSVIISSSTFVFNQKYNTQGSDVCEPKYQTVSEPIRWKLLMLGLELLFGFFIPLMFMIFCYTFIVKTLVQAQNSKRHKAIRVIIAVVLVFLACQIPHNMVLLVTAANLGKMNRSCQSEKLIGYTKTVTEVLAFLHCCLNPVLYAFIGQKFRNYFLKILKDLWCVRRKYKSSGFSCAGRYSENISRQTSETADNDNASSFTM
APJ ag: APJ receptor agonism. P35414. 330,000 tested, 0.11% active. CHO-K1 APJ PathHunter beta-arrestin, luminescence; 0% DMSO wells, 100% apelin. AID 2520. activation, % at 20 µM;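 active = activation more than six SD over the plate average, tested at 20 µM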;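 also: 0% = DMSO alone and 100% = apelin-13 at 10 nM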
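Incubation: overnight seeding, 90 min compound at 25 °C, 1 h detection; test system: PathHunter CHO-K1 APJ (AGTRL-1) beta-arrestin reporter cells; amount: 1000 cells/well; doses: one dose, 20 µM compound, 1% DMSO; measured by: beta-gal luminescence; measure: agonist-driven arrestin binding to APJ; benchmarks: negative DMSO alone, positive Apelin-13 at 10 nM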
CXCR6 block: CXCR6 (human) receptor inhibition; O00574; CHO-K1 PathHunter CXCR6 beta-arrestin, luminescence; inhibition, % at 20 µM; 360,000 tested, 0.36% active; in the data active = inhibition above about 34%, passing the limit was not always enough;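 also: antagonist mode with CXCL16 agonist at 10 nM final; 0% = 10 nM CXCL16 with DMSO and 100% = unstimulated wells without agonist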
APJ antag: APJ receptor antagonism; 330,000 tested, 0.32% active; P35414; AID 2521; inhibition, % at 20 µM; CHO-K1 APJ beta-arrestin complementation, luminescence;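 active = inhibition above about 40% at 20 µM, limit read from the data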;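 also: cells challenged with 10 nM apelin-13 agonist together with compound; plate controls were apelin-13 plus DMSO wells for no effect and DMSO wells lacking apelin-13 for full effect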
APJ antag conf: APJ receptor antagonism confirmation; shares compounds with APJ antag; APJ beta-arrestin recruitment, luminescence, antagonist mode; inhibition, % at 20 µM; 950 tested, 66% active; AID 2766; in the data active = inhibition above about 50%
Numbers without * were called inactive; . = no result shown.

SMILES | APOBEC3A inh | A3G deaminase | CCR6 antag | APJ ag | CXCR6 block | APJ antag | APJ antag conf
COc1ccc(CCNC(=O)Cc2ccccc2)cc1OC | -0.3 | -5.7 | 17.2 | -2.4 | 2.9 | 111.0* | 27.2
C[C@H]1CN([C@@H](C)CO)C(=O)CCCn2nncc2CO[C@H]1CN(C)S(=O)(=O)c1ccc2c(c1)OCCCO2 | . | . | . | . | -2.3 | . | .
CCOC(=O)C(C(=O)OCC)c1cc(Br)c2noc3c2c1C(=O)c1ccccc1-3 | 22.6 | 15.3 | 82.8* | -4.5 | 77.7* | 40.9* | 105.2*
Nc1[nH]c2cc([N+](=O)[O-])ccc2c1-c1ccccn1 | -7.4 | -0.3 | 49.1 | -6.6 | 33.9 | 47.3* | 99.5*
O=C(CSc1nc2ccccc2o1)Nc1nncs1 | -1.2 | -4.5 | -1.8 | -5.0 | -8.3 | 52.4* | 23.2
CC1=NN(c2ccc(C(=O)OC(C)C)cc2)C(=O)/C1=C\C=C\c1ccco1 | -2.8 | -11.7 | -8.3 | -1.5 | 12.6 | 57.3* | 51.0*
CCOC(=O)c1c(C2COc3ccccc3O2)csc1NC(=O)c1ccco1 (stereo unspecified) | -4.8 | 37.7 | 10.1 | -9.0 | 8.2 | 42.7* | 77.1*
O=C1C=C(N2CCOCC2)CO1 | -1.2 | -1.4 | 6.6 | -4.1 | 6.7 | 42.2* | -5.0
CC(=O)NC(CC(=O)NC1CCCCC1)c1ccccc1 (stereo unspecified) | 30.3 | -7.1 | -2.2 | -2.7 | 0.5 | 0.3 | .
COc1cccc(/C=C2\CC(C)Cc3c2nc2ccccc2c3C(=O)O)c1OC (stereo unspecified) | -1.5 | -4.0 | 9.9 | -1.1 | -3.2 | 48.7* | -18.0
O=C(NCc1ccco1)c1ccccc1-c1nc(-c2ccc(F)cc2)no1 | 2.5 | 2.1 | 11.1 | -5.3 | 2.0 | -4.8 | .
CCOc1cc(/C=C/c2cccc[n+]2C)ccc1O | 81.2 | 32.0 | 17.6 | -1.7 | -2.5 | 11.9 | .
COc1ccc(Nc2nc(OC)nc(OC)n2)cc1 | 0.9 | 2.5 | 18.9 | 1.3 | -8.1 | 7.9 | .
Cc1cnc(C(=O)NCC(c2ccccc2)c2ccccc2)cn1 | -6.7 | -7.8 | 16.9 | -3.2 | 6.1 | -0.4 | .
CCN(CC)Cc1ccccc1CNC(=O)c1cccc(S(=O)(=O)Nc2ccc3c(c2)OCO3)c1 | -0.7 | 6.9 | 6.3 | -2.4 | 0.3 | 3.7 | .
CCN1CCN(c2ccc(S(=O)(=O)N3CCCCC3)cc2NC(=O)c2ccc(F)cc2)CC1 | 36.0 | 15.8 | -13.4 | -5.3 | -7.1 | 7.4 | .
NS(=O)(=O)c1ccc(N=Nc2ccc(O)c3ncccc23)cc1 | 9.4 | 12.9 | 63.7* | -9.9 | 48.3* | 48.7* | 86.7*
O=C(NNc1ccc(Cl)cc1)c1sccc1Cl | -5.6 | 30.4 | 27.2 | -6.2 | 8.2 | 61.9* | 97.8*
O=C(Nc1ccc2c(c1)[C@H]1C[C@@H](CC(=O)N3CCOCC3)O[C@@H](CO)[C@H]1O2)C1CCOCC1 | . | . | . | . | 0.7 | . | .
CCOC(=O)C1=C(C)N=c2s/c(=C/c3cccc([N+](=O)[O-])c3O)c(=O)n2C1c1ccccc1 (stereo unspecified) | -1.6 | 7.4 | 70.8* | -9.4 | 32.8 | 49.5* | 98.7*
CCN(CC)S(=O)(=O)c1cc(OC)ccc1N=Nc1ccc(O)c2ncccc12 | 26.8 | 15.9 | 54.9* | -3.4 | 36.2 | 43.1* | 49.5
Cc1ccc(N2C(=O)C(Cc3ccc(O)cc3)NC2=S)cc1C (stereo unspecified) | -1.3 | -3.6 | -44.3 | 0.8 | 8.5 | 66.5* | 42.0
COc1cc(/C=N/NS(=O)(=O)c2ccc(C)c([N+](=O)[O-])c2)cc([N+](=O)[O-])c1O | -3.6 | -3.9 | 47.0 | -5.9 | 27.2 | 50.4* | 59.7*
CN1CCN(c2ccc(NC(=S)NC(=O)c3cccc4c(Br)cccc34)cc2)CC1 | -7.1 | -3.9 | 49.8 | -0.9 | 8.8 | 5.6 | .
O=C(CN1c2ccccc2Sc2ccccc21)NNC(=S)Nc1ccc(Cl)cc1 | -7.7 | -4.9 | 28.0 | -13.4 | 14.4 | 51.3* | 70.0*
SMILES | APOBEC3A inh | A3G deaminase | CCR6 antag | APJ ag | CXCR6 block | APJ antag | APJ antag conf
COc1ccccc1/C=C/C(=O)NCC(=O)N=Nc1c(O)[nH]c2ccccc12 | -1.1 | -2.5 | 6.1 | 2.1 | 1.6 | 1.7 | .
CCC1Oc2ccccc2N(CC(=O)NCCCN2CCN(c3ccc(OC)cc3)CC2)C1=O (stereo unspecified) | -4.2 | -3.3 | 4.2 | 3.3 | -2.6 | 16.9 | .
CC(C)(C)C1C/C(=C/c2ccccn2)C(=O)/C(=C/c2ccccn2)C1 (stereo unspecified) | -4.5 | -6.4 | 64.6* | -8.5 | 32.4 | 44.5* | 45.9
N#C/C(=C\c1ccc(O)c(O)c1)C(=O)c1ccc(O)c(O)c1 | 2.2 | -4.2 | 53.5* | -7.3 | 26.7 | 42.7* | 57.0*
Nc1nc(-c2ccc(Cl)cc2)c(N=Nc2ccc(S(=O)(=O)N3CCOCC3)cc2)s1 | -4.8 | -14.2 | 71.3* | -3.9 | 51.4* | 48.8* | 89.0*
CCOC(=O)C1=C(C)N=c2s/c(=C/c3cccc([N+](=O)[O-])c3O)c(=O)n2C1c1cc(OC)c(OC)c(OC)c1 (stereo unspecified) | 3.4 | 19.3 | 54.7* | -6.8 | 34.4 | 40.4* | 90.1*
COc1ccc(Nc2nc(Nc3ccc(OC)cc3)nc(-n3[nH]c(=O)c(C)c3C)n2)cc1 | -4.9 | -9.2 | 34.2 | -6.4 | 15.4 | 58.2* | 32.6
CCCOc1ccccc1C(=O)Nc1ccc(S(=O)(=O)N2CCN(C)CC2)cc1 | -2.5 | -7.4 | -2.8 | -1.9 | -5.6 | -2.9 | .
Cc1cc(Br)c(Cl)cc1NC(=O)CN1C(=O)C2C3CC(c4ccccc4)C(C3)C2C1=O (stereo unspecified) | -0.1 | -2.3 | -10.2 | -1.7 | -12.0 | 55.2* | -20.4
CC1Nc2ncnc(N3CCN(c4ccccn4)CC3)c2N(Cc2ccccc2)C1=O (stereo unspecified) | -0.6 | 1.3 | 79.0* | -20.4 | 68.5* | 64.6* | 109.9*
CC(C)C[C@@H](CO)N(Cc1ccccc1)S(=O)(=O)N(Cc1ccccc1)[C@@H](CO)CC(C)C | 4.9 | 3.5 | -6.2 | 6.2 | -4.6 | -20.1 | .
CC([NH2+][O-])C(C)(C)NO (stereo unspecified) | -0.4 | -2.7 | 50.5* | -4.6 | 30.3 | 46.6* | 33.2
COc1ccc(C(=O)/C=C/C(=O)N(CC(=O)NC2CCCCC2)CC2CCCO2)c(O)c1 (stereo unspecified) | -3.3 | -10.1 | 86.7* | -3.6 | 68.3* | 55.7* | 109.6*
O=C(COC(=O)c1ccncc1)c1ccc(Cl)c(Cl)c1 | -1.1 | -3.8 | 15.1 | -11.7 | 0.7 | 74.2* | 85.5*
CN(Cc1ccccc1)C(=O)c1ccc(Nc2nc(C(N)Cc3ccc(C(F)(F)F)cc3)cs2)nc1 (stereo unspecified) | . | . | . | . | -4.3 | . | .
Cc1ccc(C)c(N=Nc2ccc(O)c3ncccc23)c1 | 0.9 | -2.7 | 62.9* | -9.1 | 5.0 | 44.9* | 74.1*

Assay outcomes (PubChem BioAssay)
